Our source for the Activity and inhibition values is ChEMBL document CHEMBL5380783, “N-Substituted l-Iminosugars for the Treatment of Sanfilippo Type B Syndrome” (J Med Chem, 2023).

The source made the active and inactive calls. The calls are words filed in the database; no cut-off is given here.

Data set [1] is described as follows: Antiproliferative activity against human CuFi cells upto 100 uM. Format: toxicity, cell-based.
In data set [2] the test system is HeLa. Kind of data set: Inhibition of heparan sulfate accumulation on cell membrane in human HeLa cells at 20 uM incubated for 48 hrs by indirect immunofluorescence staining analysis. Format: functional, cell-based. The method in brief: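 HeLa cells grown 48 h with compound, then immunostained with anti-HS antibody 10E4 to gauge membrane HS.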
The test system of data set [3] is IB3-1. The data set can be described thus: Cytotoxicity against human IB3-1 cells assessed as induction of apoptosis upto 100 uM. The note with it: ib3-1, 100 µM. Format: toxicity, cell-based.
Data set [4] deals with Fibroblast. The data set can be described thus: Inhibition of lysosomal defects in Sanfilippo-B patient derived human fibroblast cells assessed as dispersion of lysosomes all over the cytoplasm at 20 uM incubated for 48 hrs by LAMP1 staining based indirect immunofluorescence assay. It is filed as functional, cell-based. The method, boiled down:
(§1)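 HDFa, MPS IIIA, MPS IIIB and MPS I patient fibroblasts in DMEM, 10% FBS, grown 48 h on coverslips with 20 μM compound. Double immunostained for HS (10E4) and Lamp1 with DAPI, confocal imaging. Mean fluorescence intensity expressed relative to untreated cells (d-enantiomers: percent positive cells), 50 random cells from three experiments.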

Data set [5] has as its system SK-N-BE(2). Kind of data set: Inhibition of lysosomal defects in NAGLU-silenced human SK-NBE cell clones assessed as reduction in accumulation of enlarged LAMP1-positive lysosomal structures within the cytoplasm at 20 uM incubated for 48 hrs by LAMP1 staining based indirect immunofluorescence assay. It is filed as functional. The method in brief:
(§2)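 Control and NAGLU-silenced SK-NBE clones grown on coverslips with 20 μM compound for 48 h. Fixed in 3.7% formaldehyde, permeabilized with saponin/BSA buffer, stained with anti-Lamp1 or anti-HS 10E4 for 1 h, then Alexa secondaries. Confocal imaging with 63× objective. Scored as percent cells with enlarged Lamp1 structures or membrane HS, plus mean fluorescence intensity, over 50 random cells from three experiments.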

For data set [6], the system named is HaCaT. The data set can be described thus: Antiproliferative activity against human HaCaT cells upto 100 uM. It is filed as toxicity, cell-based.
In data set [7] the test system is Fibroblast. Kind of data set: Effect on heparan sulfate changes in human fibroblast cells at 20 uM incubated for 48 hrs by indirect immunofluorescence staining analysis. It is filed as functional, cell-based. The method in brief: as §1
For data set [8], the system named is SK-N-BE(2). Kind of data set: Effect on lysosome size and distribution in human SK-NBE cell clone assessed as at 20 uM incubated for 48 hrs by LAMP1 staining based indirect immunofluorescence assay. It is filed as functional. The method, boiled down: as §2
The test system of data set [9] is Fibroblast. Kind of data set: Inhibition of lysosomal defects in Sanfilippo-B patient derived human fibroblast cells assessed as reduction in accumulation of enlarged LAMP1-positive lysosomal structures within the cytoplasm at 20 uM incubated for 48 hrs by LAMP1 staining based indirect immunofluorescence assay. Format: functional, cell-based. The method, boiled down: as §1

A short description of data set [10]: Cytotoxicity against human CuFi cells assessed as induction of apoptosis upto 100 uM. Format: toxicity, cell-based.
Data set [11] relates to SK-N-BE(2). The data set can be described thus: Effect on heparan sulfate changes in human SK-NBE cell membrane at 20 uM incubated for 48 hrs by indirect immunofluorescence staining analysis. Format: functional, cell-based. The method in brief:
as §2

The subject of data set [12] is IB3-1. Kind of data set: Antiproliferative activity against human IB3-1 cells upto 100 uM. Particulars: ib3-1, 100 µM. Format: toxicity, cell-based.
Data set [13] deals with SK-N-BE(2). Kind of data set: Inhibition of heparan sulfate accumulation on cell membrane in NAGLU-silenced human SK-NBE cells clone at 20 uM incubated for 48 hrs by indirect immunofluorescence staining analysis. Format: functional, cell-based. The method, boiled down: as §2
Data set [14] relates to HaCaT. Kind of data set: Cytotoxicity against human HaCaT cells assessed as induction of apoptosis upto 100 uM. It is filed as toxicity, cell-based.
In data set [15] the test system is Fibroblast. The data set can be described thus: Inhibition of lysosomal defects in Sanfilippo-B patient derived human fibroblast cells assessed as reduction in more concentrated lysosomal distribution in the perinuclear region of the cytoplasm at 20 uM incubated for 48 hrs by LAMP1 staining based indirect immunofluorescence assay. Format: functional, cell-based. The method in brief: as §1

For data set [16], the system named is HeLa. The data set can be described thus: Cytotoxicity against human HeLa cells assessed as reduction in cell viability at 20 uM incubated for 48 hrs by trypan blue exclusion method. It is filed as functional, cell-based. The method in brief:
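HeLa cells seeded at 100,000 per well and grown overnight in complete RPMI. Exposed to 20 μM compound in the same medium for 48 h at 37 °C; untreated mock as control. Cells trypsinized, live cells counted by trypan blue exclusion on an automated counter. Means of three independent experiments, each in triplicate, with s.e.m.; Student's t-test, p < 0.05.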

Data set [17] concerns SK-N-BE(2). The data set can be described thus: Inhibition of lysosomal defects in NAGLU-silenced human SK-NBE cell clones assessed as dispersion of lysosomes all over the cytoplasm at 20 uM incubated for 48 hrs by LAMP1 staining based indirect immunofluorescence assay. It is filed as functional. The method, boiled down:
as §2

The subject of data set [18] is SK-N-BE(2). Kind of data set: Inhibition of lysosomal defects in NAGLU-silenced human SK-NBE cell clones assessed as reduction in more concentrated lysosomal distribution in the perinuclear region of the cytoplasm at 20 uM incubated for 48 hrs by LAMP1 staining based indirect immunofluorescence assay. It is filed as functional. The method, boiled down:
as §2

For data set [19], the system named is Fibroblast. The data set can be described thus: Inhibition of lysosomal defects in MPS-1 patient derived human fibroblast cells assessed as reduction in accumulation of enlarged LAMP1-positive lysosomal structures within the cytoplasm at 20 uM incubated for 48 hrs by LAMP1 staining based indirect immunofluorescence assay. Format: functional, cell-based. The method, boiled down: as §1

The subject of data set [20] is Fibroblast. Kind of data set: Inhibition of heparan sulfate accumulation on cell membrane in Sanfilippo-B patient derived human fibroblast cells at 20 uM incubated for 48 hrs by indirect immunofluorescence staining analysis. Format: functional, cell-based. The method in brief: as §1
Data set [21] deals with Fibroblast. The data set can be described thus: Inhibition of heparan sulfate accumulation on cell membrane in MPS-1 patient derived human fibroblast cells at 20 uM incubated for 48 hrs by indirect immunofluorescence staining analysis. It is filed as functional, cell-based. The method, boiled down: as §1
For data set [22], the system named is Fibroblast. The data set can be described thus: Inhibition of lysosomal defects in Sanfilippo-A patient derived human fibroblast cells assessed as reduction in accumulation of enlarged LAMP1-positive lysosomal structures within the cytoplasm at 20 uM incubated for 48 hrs by LAMP1 staining based indirect immunofluorescence assay. It is filed as functional, cell-based. The method, boiled down: as §1

The subject of data set [23] is Fibroblast. The data set can be described thus: Inhibition of heparan sulfate accumulation on cell membrane in Sanfilippo-A patient derived human fibroblast cells at 20 uM incubated for 48 hrs by indirect immunofluorescence staining analysis. Format: functional, cell-based. The method in brief: as §1

Consider `CCCCCCCCCN1C[C@@H](O)[C@H](O)[C@@H](O)[C@@H]1CO.Cl`, for which the Activity result (in data set [1]; in the data set with IB3-1 [3]; in the data set with HaCaT [6]; in [10]; in the data set on IB3-1 [12]; with HaCaT [14]) was “Non-Toxic” each time. Moreover, the inhibition entry in the data set on HeLa [2], in the data set on Fibroblast [4], in the data set with SK-N-BE(2) [5], with Fibroblast [9], in the data set with SK-N-BE(2) [13] and with Fibroblast [15] was “inactive” each time. The outcome with Fibroblast [7], with SK-N-BE(2) [8], in the data set with SK-N-BE(2) [11] and with HeLa [16] was inactive.
Turning to `CCCCCCOCCCCCN1C[C@@H](O)[C@H](O)[C@@H](O)[C@@H]1CO.Cl`, the Activity entry (in [1]; in the data set on IB3-1 [3]; with HaCaT [6]; in data set [10]; with IB3-1 [12]; with HaCaT [14]) was “Non-Toxic” throughout. The inhibition result with HeLa [2], in the data set with Fibroblast [4], in the data set with SK-N-BE(2) [5], in the data set on Fibroblast [9], with SK-N-BE(2) [13] and in the data set on Fibroblast [15] was “inactive” throughout. For the same compound, the result in the data set on Fibroblast [7], in the data set on SK-N-BE(2) [8], in the data set on SK-N-BE(2) [11] and in the data set with HeLa [16] was inactive.
As to `CCCCCCCCCOCCCCCN1C[C@@H](O)[C@H](O)[C@@H](O)[C@@H]1CO.Cl`, the Activity entry (in [1]; in the data set on IB3-1 [3]; with HaCaT [6]; in data set [10]; with IB3-1 [12]; with HaCaT [14]) was “Non-Toxic” throughout. Also, the inhibition entry in the data set with HeLa [2], with Fibroblast [4], in the data set with SK-N-BE(2) [5], in the data set with Fibroblast [9], with SK-N-BE(2) [13] and in the data set on Fibroblast [15] was “inactive” throughout. Also, the outcome in the data set with Fibroblast [7], in the data set on SK-N-BE(2) [8], in the data set on SK-N-BE(2) [11] and in the data set on HeLa [16] was inactive.
Take `CCCCN1C[C@H](O)[C@@H](O)[C@H](O)[C@H]1CO`: the inhibition result in the data set on SK-N-BE(2) [17], in the data set on SK-N-BE(2) [18], with Fibroblast [4], in the data set with Fibroblast [19], in the data set on SK-N-BE(2) [5] and with Fibroblast [20] was “inactive” in each case. For the same compound, the inhibition result with Fibroblast [9], in the data set on Fibroblast [21], in the data set with Fibroblast [22], in the data set with Fibroblast [23] and in the data set with Fibroblast [15] was “inactive” throughout. The result in the data set with Fibroblast [7], in the data set with SK-N-BE(2) [8] and in the data set with HeLa [16] was inactive.
`OC[C@H]1NC[C@H](O)[C@@H](O)[C@@H]1O`: the inhibition entry in the data set with SK-N-BE(2) [17], in the data set with SK-N-BE(2) [18], in the data set with Fibroblast [4], with Fibroblast [19], in the data set on SK-N-BE(2) [5] and with Fibroblast [20] was “inactive” each time. Further, the inhibition entry in the data set on Fibroblast [9], with Fibroblast [21], with Fibroblast [22], with Fibroblast [23] and in the data set with Fibroblast [15] was “inactive” each time. In addition, the result with Fibroblast [7], with SK-N-BE(2) [8] and with HeLa [16] was inactive.
